# According to PMC6459613 (ACS chemical biology, 2012):
# Several values for one entry are separate records, joined by “and”; a condition that tells them apart may be missing. Equal values may be shown once.
# What was measured:
# [1] = system: GST-JNK1; settings: read-out: IC50 for displacing biotinylated pepJIP1 from GST-JNK1; cited from earlier work
# [2] = system: JNK2α2 in HEK293T cells; assay: Western blot in HEK293T cells transfected with WT-JNK2α2; assay type: cell-based; settings: for JNK2α2 autophosphorylation: HEK293T over-expressing JNK2α2, without anisomycin
# Summary of the method: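 HEK293T cells were transfected with wild-type JNK2α2 or empty pcDNA3 vector. They were treated with DMSO or varying test compound concentrations without anisomycin, or with an ATP-competitive reference JNK inhibitor with and without anisomycin. Western blots assessed JNK2α2 autophosphorylation and c-Jun phosphorylation, from which an ED50 was estimated.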
# [3] = system: JNK activity in Jurkat T cells; settings: cited from earlier work
# [4] = system: JNK; settings: read-out: in-vitro cell-free IC50; ATP-competitive; cited from earlier work
# [5] = system: RAW264.7 cells; settings: LPS-stimulated RAW264.7 cells; cited from earlier work
# [6] = system: JNK pathway in HEK293 cells; assay: Western blot of phospho-JNK and phospho-c-Jun in anisomycin-treated HEK293 cells; assay type: cell-based; settings: for activation (phosphorylation) of JNK isoforms / phosphorylation of c-Jun (phospho-Ser-63): HEK293, 5-100 μM, 12 hours, then anisomycin
# Summary of the method: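 HEK293 cells were pretreated for 12 hours with DMSO or test compound at 5-100 μM. The JNK pathway was then induced with anisomycin (50-100 nM) for 5-10 minutes before lysis. Western blots detected phospho-JNK and phospho-c-Jun, and an ED50 was estimated.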
# [7] = system: MDA-MB-231 cells; assay: Cell viability monitored during migration and wound assays; assay type: cell-based, human; settings: for cell viability during the migration assay: transwell assay, 50 and 100 μM; for cell viability during the wound assay: up to 200 μM
# [8] = system: MDA-MB-231 cells; assay: Transwell chemotactic cell migration assay; assay type: cell-based, human; settings: for inhibition of migration: overnight, migration in response to serum
# Summary of the method: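 Chemotactic migration of MDA-MB-231 cells was measured in transwells. Cells were treated overnight with DMSO or test compound at 50 or 100 μM, and viability was monitored. Migrated cells on the membrane underside were stained with crystal violet. Three independent repeats.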
# [9] = target: p38MAPKγ (Homo sapiens, UniProt P53778); assay: MAP kinase selectivity assay, p38MAPKγ; assay type: biochemical
# [10] = target: WT-MKK7 (Homo sapiens, UniProt P45983); assay: Phosphorylation of inactive JNK1 by active MKK7; assay type: biochemical
# [11] = system: JNK; assay: Steady-state kinetic analysis of c-Jun phosphorylation; assay type: biochemical; settings: partial competitive inhibition model
# Summary of the method: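 Initial velocities were measured with c-Jun varied at 0.63-20 μM and test compound fixed at several levels (0-50 μM), with saturating MgATP at 0.5 mM. Rates came from linear least-squares fits of product versus time. Double-reciprocal plots were checked for linearity. Data were fitted by nonlinear least squares to a partial competitive inhibition equation.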
# [12] = target: ERK2 (Homo sapiens, UniProt P28482); assay: MAP kinase selectivity assay, ERK2; assay type: biochemical
# [13] = system: JNK2α2 (Y130A); assay: c-Jun phosphorylation in HEK293T cells transfected with JNK2α2; assay type: cell-based; settings: 0-100 μM
# Summary of the method: (§1)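 HEK293T cells were transfected with JNK2α2 DRS mutants (Y130A or C163A) or empty pcDNA3 vector and treated with test compound (0–100 μM). Western blots tracked JNK autophosphorylation and c-Jun phosphorylation, compared with non-transfected cells. Results are representative of three independent experiments.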
# [14] = target: JNK1 (Homo sapiens, UniProt P45983); assay: Phosphorylation of GST-c-Jun; assay type: biochemical
# Summary of the method: (§2)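 Activated JNK isoforms phosphorylated GST-c-Jun (1-221) at 2 μM across a dose range of test compound. Dose-response data were fitted to V0 = V00 − V00·i/(i+K50) + V′, where K50 is the half-maximal concentration and V′ is the residual rate at saturating inhibitor.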
# [15] = system: MDA-MB-231 cells; assay: Scratch wound closure assay; assay type: cell-based, human; settings: 100 and 200 μM, 24 hrs post-wounding
# Summary of the method: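 MDA-MB-231 cells were pretreated with graded concentrations of test compound. A scratch wound was then made and medium was replaced with 1% FBS-containing medium. Wound closure was measured at 0 and 24 h post-wounding, with viability checked alongside. Three independent experiments.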
# [16] = target: ERK1 (Homo sapiens, UniProt P27361); assay: MAP kinase selectivity assay, ERK1; assay type: biochemical
# [17] = target: WT-MKK4 (Homo sapiens, UniProt P45983); assay: Phosphorylation of inactive JNK1 by active MKK4; assay type: biochemical
# [18] = system: Akt phosphorylation mediated by JNK2α2; assay: Akt phosphorylation at Ser-473 in HEK293T cells transfected with WT-JNK2α2; assay type: cell-based; settings: HEK293T transfected with WT-JNK2α2, without anisomycin
# Summary of the method: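 Wild-type JNK2α2 was transfected into HEK293T cells. Cells were exposed to DMSO vehicle or a series of test compound concentrations, with no anisomycin stimulation. Akt activation was followed as phosphorylation at Ser-473.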
# [19] = system: activated JNK1, JNK2 and JNK3; assay type: biochemical; settings: read-out: IC50 values; range over JNK1, JNK2 and JNK3; GST-c-Jun 2 μM
# Summary of the method: as §2
# [20] = system: JNK2α2 (C163A); assay: c-Jun phosphorylation in HEK293T cells transfected with JNK2α2; assay type: cell-based; settings: 0-100 μM
# Summary of the method: as §1
# [21] = target: JNK3 (Homo sapiens, UniProt P53779); assay: Phosphorylation of GST-c-Jun; assay type: biochemical
# Summary of the method: as §2
# [22] = target: p38MAPKβ (Homo sapiens, UniProt Q15759); assay: MAP kinase selectivity assay, p38MAPKβ; assay type: biochemical
# [23] = system: ERK2 pathway; assay: ERK pathway specificity in HEK293 cells, EGF induced; assay type: cell-based; settings: 100 μM
# Summary of the method: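 HEK293 cells received DMSO or test compound (0-100 μM) for 12 hours. The ERK pathway was then induced with 50 ng EGF for 5-10 minutes and cells were lysed. Lysates were run on 10% SDS-PAGE and western blotted for phospho-ERK and phospho-p90RSK.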
# [24] = target: p38MAPKδ (Homo sapiens, UniProt O15264); assay: MAP kinase selectivity assay, p38MAPKδ; assay type: biochemical
# Sequence of p38MAPKδ (O15264 whole entry): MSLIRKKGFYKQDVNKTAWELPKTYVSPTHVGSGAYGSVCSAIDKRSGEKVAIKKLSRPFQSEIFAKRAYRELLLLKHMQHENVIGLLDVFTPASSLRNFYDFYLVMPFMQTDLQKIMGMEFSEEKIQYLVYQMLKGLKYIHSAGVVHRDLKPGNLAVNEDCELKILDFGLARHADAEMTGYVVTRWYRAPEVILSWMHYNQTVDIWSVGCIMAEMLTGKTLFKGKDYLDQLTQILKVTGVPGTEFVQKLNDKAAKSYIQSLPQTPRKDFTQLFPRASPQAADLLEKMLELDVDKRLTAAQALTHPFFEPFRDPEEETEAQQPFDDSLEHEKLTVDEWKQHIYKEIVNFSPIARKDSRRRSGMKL
# Sequence of WT-MKK4 (P45983 whole entry): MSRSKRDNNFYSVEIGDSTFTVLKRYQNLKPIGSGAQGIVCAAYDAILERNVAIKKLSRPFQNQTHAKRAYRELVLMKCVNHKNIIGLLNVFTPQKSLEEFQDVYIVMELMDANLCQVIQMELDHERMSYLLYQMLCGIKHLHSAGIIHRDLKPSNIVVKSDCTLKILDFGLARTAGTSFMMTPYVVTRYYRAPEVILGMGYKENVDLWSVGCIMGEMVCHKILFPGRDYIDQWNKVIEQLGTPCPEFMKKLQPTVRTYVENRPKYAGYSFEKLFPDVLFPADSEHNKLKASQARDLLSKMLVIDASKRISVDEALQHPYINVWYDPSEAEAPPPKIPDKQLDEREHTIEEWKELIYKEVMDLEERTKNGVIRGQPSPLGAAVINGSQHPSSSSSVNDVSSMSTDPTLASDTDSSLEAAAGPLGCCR
# Sequence of ERK2 (P28482 whole entry, species assumed): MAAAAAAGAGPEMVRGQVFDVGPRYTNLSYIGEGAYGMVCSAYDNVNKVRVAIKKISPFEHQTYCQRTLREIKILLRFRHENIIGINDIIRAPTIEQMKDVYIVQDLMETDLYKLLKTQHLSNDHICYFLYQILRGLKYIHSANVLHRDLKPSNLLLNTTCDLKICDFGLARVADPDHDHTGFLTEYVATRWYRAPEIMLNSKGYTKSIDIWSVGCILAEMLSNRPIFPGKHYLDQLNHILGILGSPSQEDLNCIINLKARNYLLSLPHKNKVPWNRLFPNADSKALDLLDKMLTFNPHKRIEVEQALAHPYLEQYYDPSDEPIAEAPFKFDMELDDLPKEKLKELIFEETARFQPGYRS
# Sequence of JNK1 (P45983 whole entry, canonical isoform): as the sequence (P45983 whole entry) above
# Sequence of WT-MKK7 (P45983 whole entry): as above
# Sequence of p38MAPKγ (P53778 whole entry): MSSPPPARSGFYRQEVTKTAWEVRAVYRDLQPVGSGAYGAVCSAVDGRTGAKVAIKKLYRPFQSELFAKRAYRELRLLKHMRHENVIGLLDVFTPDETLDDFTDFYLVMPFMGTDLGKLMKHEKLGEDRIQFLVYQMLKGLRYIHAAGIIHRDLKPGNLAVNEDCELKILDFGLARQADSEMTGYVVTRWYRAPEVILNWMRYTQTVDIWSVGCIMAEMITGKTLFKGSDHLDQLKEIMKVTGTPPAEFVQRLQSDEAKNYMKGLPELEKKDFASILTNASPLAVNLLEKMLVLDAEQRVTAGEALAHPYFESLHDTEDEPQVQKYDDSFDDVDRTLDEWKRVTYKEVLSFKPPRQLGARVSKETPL
# Sequence of JNK3 (P53779 whole entry): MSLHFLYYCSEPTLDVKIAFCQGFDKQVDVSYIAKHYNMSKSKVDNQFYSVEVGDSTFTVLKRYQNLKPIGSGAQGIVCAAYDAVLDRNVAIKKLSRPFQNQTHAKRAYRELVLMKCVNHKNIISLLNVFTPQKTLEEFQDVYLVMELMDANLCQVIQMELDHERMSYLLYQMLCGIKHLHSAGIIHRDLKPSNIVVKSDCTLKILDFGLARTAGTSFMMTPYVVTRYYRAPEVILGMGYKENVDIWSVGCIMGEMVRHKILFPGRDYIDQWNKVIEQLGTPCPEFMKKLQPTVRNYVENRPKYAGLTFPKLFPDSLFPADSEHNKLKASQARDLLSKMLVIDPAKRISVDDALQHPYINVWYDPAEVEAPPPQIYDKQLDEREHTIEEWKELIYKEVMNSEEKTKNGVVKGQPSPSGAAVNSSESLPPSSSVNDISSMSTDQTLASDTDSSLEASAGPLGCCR
# Sequence of ERK1 (P27361 whole entry, species assumed): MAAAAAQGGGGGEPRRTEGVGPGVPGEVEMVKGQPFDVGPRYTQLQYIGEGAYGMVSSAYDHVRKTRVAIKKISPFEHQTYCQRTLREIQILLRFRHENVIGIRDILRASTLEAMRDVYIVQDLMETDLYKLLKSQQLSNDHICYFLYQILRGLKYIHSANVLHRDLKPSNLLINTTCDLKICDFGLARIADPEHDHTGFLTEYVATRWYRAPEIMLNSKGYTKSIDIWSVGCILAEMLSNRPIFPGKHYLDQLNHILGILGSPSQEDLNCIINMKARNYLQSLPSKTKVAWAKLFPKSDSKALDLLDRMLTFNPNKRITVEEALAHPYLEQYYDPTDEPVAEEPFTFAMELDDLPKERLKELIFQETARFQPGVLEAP
# Sequence of p38MAPKβ (Q15759 whole entry): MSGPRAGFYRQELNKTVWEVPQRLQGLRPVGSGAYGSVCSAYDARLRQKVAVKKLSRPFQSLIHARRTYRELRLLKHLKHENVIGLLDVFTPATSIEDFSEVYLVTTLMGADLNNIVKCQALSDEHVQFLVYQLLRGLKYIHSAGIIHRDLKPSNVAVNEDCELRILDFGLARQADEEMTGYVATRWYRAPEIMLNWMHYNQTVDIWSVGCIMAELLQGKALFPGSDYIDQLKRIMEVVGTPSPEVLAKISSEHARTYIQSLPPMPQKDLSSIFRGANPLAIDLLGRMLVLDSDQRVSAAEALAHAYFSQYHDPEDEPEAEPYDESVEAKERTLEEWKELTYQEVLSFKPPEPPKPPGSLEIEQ
compound,measurement,setting,value
O=c1[nH]nc(Sc2ncc([N+](=O)[O-])s2)n1-c1ccc2c(c1)OCCO2 [BI-78D3],IC50,[1],500 nM
"Oc1c2ccccc2c2c3c(cccc13)N=N2 [SP600125, reference compound]",JNK2α2 phosphorylation in cells stimulated using anisomycin,"[2]; HEK293T over-expressing JNK2α2, with anisomycin",no longer able to inhibit
same,JNK2α2 autophosphorylation,[2],autophosphorylation was inhibited
same,ED50 for JNK activity,[3],~10000 nM
same,IC50,[4],40 to 100 nM
COc1cc([C@H]2O[C@H](c3ccc4c(c3)OCO4)[C@H](C)[C@H]2C)ccc1O[C@H](C)[C@@H](O)c1ccc2c(c1)OCO2 [saucerneol F],nitric oxide (NO) production,[5],inhibits nitric oxide (NO) production in a dose-dependent manner
(+)-zuonin A,activation (phosphorylation) of JNK isoforms,[6],inhibits neither JNK activation nor c-Jun phosphorylation
same,phosphorylation of c-Jun (phospho-Ser-63),[6],inhibits neither JNK activation nor c-Jun phosphorylation
same,cell viability during the migration assay,[7],unaffected
same,cell viability during the wound assay,[7],unaffected
same,effect on cell migration,[8]; 50 and 100 μM,able to mildly suppress cell migration
(−)-zuonin A,activation (phosphorylation) of JNK isoforms,[6],blunts the activation of the JNK isoforms in cells in a dose-dependent manner
same,phosphorylation of c-Jun (phospho-Ser-63),[6],clearly blunted
same,ED50 for inhibiting JNK phosphorylation,"[6]; HEK293 cells, stimulation by anisomycin",around 25 μM
same,IC50,[9],> 200000 nM
same,% Inhibition at Saturating (−)-zuonin A (200 μM),[9]; 200 μM,10%
same,% Inhibition at Saturating (−)-zuonin A (200 μM),"[10]; 200 μM, phosphorylation of JNK",50%
same,IC50,[10]; inhibits the phosphorylation of JNK (inactive JNK1) by MKK7,1990 ± 150 nM
same,α (factor by which affinity of JNK for c-Jun is weakened),[11],~5
same,β (effect on kcat),[11],1
same,IC50,[12],> 200000 nM
same,% Inhibition at Saturating (−)-zuonin A (200 μM),[12]; 200 μM,10%
same,JNK2α2 autophosphorylation,[2],unable to inhibit JNK2α2 autophosphorylation even at a concentration of 100 μM
same,ED50 for phosphorylation of c-Jun mediated by over-expressed JNK2α2,"[2]; HEK293T, without anisomycin",approximately 25 μM
same,sensitivity of c-Jun phosphorylation,[13],more sensitive
same,cell viability during the migration assay,[7],unaffected
same,cell viability during the wound assay,[7],unaffected
same,% Inhibition at Saturating (−)-zuonin A (200 μM),[14]; 200 μM,75%
same,IC50,[14]; GST-c-Jun 2 μM,1700 ± 260 nM
same,wound closure,[15],sufficient to inhibit wound closure
same,IC50,[16],> 200000 nM
same,% Inhibition at Saturating (−)-zuonin A (200 μM),[16]; 200 μM,10%
same,% Inhibition at Saturating (−)-zuonin A (200 μM),"[17]; 200 μM, phosphorylation of JNK",77%
same,IC50,[17]; inhibits the phosphorylation of JNK (inactive JNK1) by MKK4,~1800 nM and 1800 nM
same,Akt phosphorylation (Ser-473) mediated by JNK2α2,[18],able to inhibit Akt phosphorylation
same,inhibition of migration,[8]; 50 μM,approximately 45%
same,inhibition of migration,[8]; 100 μM,~80%
same,IC50,[19],1700 to 2900 nM
same,sensitivity of c-Jun phosphorylation,[20],unresponsive
same,% Inhibition at Saturating (−)-zuonin A (200 μM),[21]; 200 μM,73%
same,IC50,[21]; GST-c-Jun 2 μM,1740 ± 160 nM
same,% Inhibition at Saturating (−)-zuonin A (200 μM),[22],15%
same,phosphorylation of ERK or its protein substrate p-90RSK,[23],no effect
same,IC50,[24],> 200000 nM
same,% Inhibition at Saturating (−)-zuonin A (200 μM),[24]; 200 μM,10%
